# In ChEMBL document CHEMBL4673235, “Synthesis and biological evaluation of ethacrynic acid derivatives bearing sulfonamides as potent anti-cancer agents” (Bioorg Med Chem Lett, 2020):
# Experiments:
# HCT-116 [1] = assay: Cytotoxicity against human HCT-116 cells assessed as cell viability at 10 uM by CellTiter Glo luminescent assay relative to control; type: functional; conditions: read-out: Activity
# Procedure, shortened: (§1)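 Single-concentration screen at 10 µM; percentage viability measured by CellTiter-Glo luminescent quantitation of ATP in metabolically active cells.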
# HL-60 [2] = assay: Cytotoxicity against human HL-60 cells assessed as cell viability at 10 uM by CellTiter Glo luminescent assay relative to control; type: functional; conditions: read-out: Activity; procedure, shortened: as §1
# HL-60 [3] = assay: Cytotoxicity against human HL-60 cells assessed as reduction in cell viability by CellTiter Glo luminescent assay; type: functional, cell-based
# Procedure, shortened: (§2)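 CellTiter-Glo luminescent read-out of cellular ATP, taken as proportional to viable cell number; percentage viability measured and IC50 derived. MRC5 used as normal (non-cancer) line.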
# [4] = Selectivity index, ratio of IC50 for human MRC5 cells to IC50 for human HL60 cells by CellTiter Glo luminescent assay; type: toxicity; conditions: MRC5 cells versus HL60 cells, read-out: Ratio IC50
# [5] = Selectivity index, ratio of IC50 for human MRC5 cells to IC50 for human MCF7 cells by CellTiter Glo luminescent assay; type: toxicity; conditions: MRC5 cells versus MCF7 cells, read-out: Ratio IC50
# Procedure, shortened: (§3)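 Safety ratio computed as IC50 in MRC5 normal cells divided by IC50 in the cancer line, both from CellTiter-Glo ATP-luminescence viability assays.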
# [6] = Selectivity index, ratio of IC50 for human MRC5 cells to IC50 for human HCT-116 cells by CellTiter Glo luminescent assay; type: toxicity; conditions: MRC5 cells versus HCT-116 cells, read-out: Ratio IC50; procedure, shortened: as §3
# PC-3 = assay: Cytotoxicity against human PC-3 cells assessed as reduction in cell viability by CellTiter Glo luminescent assay; type: functional, cell-based; procedure, shortened: as §2
# [7] = Selectivity index, ratio of IC50 for human MRC5 cells to IC50 for human PC-3 cells by CellTiter Glo luminescent assay; type: toxicity; conditions: MRC5 cells versus PC-3 cells, read-out: Ratio IC50; procedure, shortened: as §3
# MCF7 = assay: Cytotoxicity against human MCF7 cells assessed as reduction in cell viability by CellTiter Glo luminescent assay; type: functional, cell-based; procedure, shortened: as §2
# [8] = Selectivity index, ratio of IC50 for human HL-60 cells to IC50 for human HCT-116 cells by CellTiter Glo luminescent assay; type: functional
# [9] = Selectivity index, ratio of IC50 for human MRC5 cells to IC50 for human A549 cells by CellTiter Glo luminescent assay; type: toxicity; conditions: MRC5 cells versus A549 cells, read-out: Ratio IC50; procedure, shortened: as §3
# [10] = Selectivity index, ratio of IC50 for human MRC5 cells to IC50 for human SK-OV-3 cells by CellTiter Glo luminescent assay; type: toxicity; conditions: MRC5 cells versus SK-OV-3 cells, read-out: Ratio IC50; procedure, shortened: as §3
# [11] = Selectivity index, ratio of IC50 for human MRC5 cells to IC50 for human U-87 MG cells by CellTiter Glo luminescent assay; type: toxicity; conditions: MRC5 cells versus U-87 MG cells, read-out: Ratio IC50; procedure, shortened: as §3
# A549 = assay: Cytotoxicity against human A549 cells assessed as reduction in cell viability by CellTiter Glo luminescent assay; type: functional, cell-based; procedure, shortened: as §2
# HCT-116 [12] = assay: Cytotoxicity against human HCT-116 cells assessed as reduction in cell viability by CellTiter Glo luminescent assay; type: functional, cell-based; procedure, shortened: as §2
# SK-OV-3 = assay: Cytotoxicity against human SK-OV-3 cells assessed as reduction in cell viability by CellTiter Glo luminescent assay; type: functional, cell-based; procedure, shortened: as §2
# U-87 MG = assay: Cytotoxicity against human U-87 MG cells assessed as reduction in cell viability by CellTiter Glo luminescent assay; type: functional, cell-based, U-87MG ATCC; procedure, shortened: as §2
# MRC5 = assay: Cytotoxicity against human MRC5 cells assessed as reduction in cell viability by CellTiter Glo luminescent assay; type: cell-based; procedure, shortened: as §2
SMILES,viability at 10 µM (HCT-116 [1]),viability at 10 µM (HL-60 [2]),IC50 (HL-60 [3]),also measured
C=C(CC)C(=O)c1ccc(OCC(=O)NC2CCN(S(=O)(=O)C3CCCCC3)CC2)c(Cl)c1Cl,61%,41%,2940 nM,
C=C(CC)C(=O)c1ccc(OCC(=O)N2CCN(S(=O)(=O)c3cc(Cl)ccc3OC)CC2)c(Cl)c1Cl,75%,24%,1410 nM,
C=C(CC)C(=O)c1ccc(OCC(=O)NC2CCN(S(=O)(=O)c3cccc4cccnc34)CC2)c(Cl)c1Cl,84%,34%,970 nM,
C=C(CC)C(=O)c1ccc(OCC(=O)N2CCN(S(=O)(=O)c3ccc(OC)cc3)CC2)c(Cl)c1Cl,21%,17%,590 nM,selectivity ratio [4]: 0.16; selectivity ratio [5]: 1.78; selectivity ratio [6]: 2; IC50 (PC-3): 24 nM; selectivity ratio [7]: 4.03; IC50 (MCF7): 56 nM; Ratio IC50 [8]: 12; selectivity ratio [9]: 1.54; selectivity ratio [10]: 0.45; selectivity ratio [11]: 0.48; IC50 (A549): 64 nM; IC50 (HCT-116 [12]): 50 nM; IC50 (SK-OV-3): 219 nM; IC50 (U-87 MG): 207 nM; IC50 (MRC5): 100 nM
C=C(CC)C(=O)c1ccc(OCC(=O)NCCNS(=O)(=O)c2ccc(OC)cc2)c(Cl)c1Cl,97%,24%,860 nM,
C=C(CC)C(=O)c1ccc(OCC(=O)NCCNS(=O)(=O)c2ccc(OC)c(OC)c2)c(Cl)c1Cl,97%,19%,3360 nM,
C=C(CC)C(=O)c1ccc(OCC(=O)NCCNS(=O)(=O)c2ccc(OC)cc2OC)c(Cl)c1Cl,77%,35%,2790 nM,
C=C(CC)C(=O)c1ccc(OCC(=O)N2CCN(S(=O)(=O)c3ccc(C)cc3)CC2)c(Cl)c1Cl,100%,64%,,
C=C(CC)C(=O)c1ccc(OCC(=O)NC2CCN(S(=O)(=O)c3ccc(OC)c(OC)c3)CC2)c(Cl)c1Cl,99%,25%,1310 nM,
C=C(CC)C(=O)c1ccc(OCC(=O)NCCNS(=O)(=O)c2cccc3cccnc23)c(Cl)c1Cl,100%,20%,1330 nM,
C=C(CC)C(=O)c1ccc(OCC(=O)N2CCN(S(=O)(=O)c3ccc(OC)cc3OC)CC2)c(Cl)c1Cl,40%,15%,3190 nM,
C=C(CC)C(=O)c1ccc(OCC(=O)N2CCN(S(=O)(=O)c3ccc(OC)c(OC)c3)CC2)c(Cl)c1Cl,89%,100%,,
C=C(CC)C(=O)c1ccc(OCC(=O)N2CCN(S(=O)(=O)c3cccc4cccnc34)CC2)c(Cl)c1Cl,100%,28%,2980 nM,
COc1cccc2c1C(=O)c1c(O)c3c(c(O)c1C2=O)C[C@@](O)(C(=O)CO)C[C@@H]3O[C@H]1C[C@H](N)[C@H](O)[C@H](C)O1 [DOXORUBICIN],,,10 nM,IC50 (PC-3): 2 nM; IC50 (MCF7): 120 nM; IC50 (A549): 56 nM; IC50 (HCT-116 [12]): 90 nM; IC50 (U-87 MG): 90 nM; IC50 (MRC5): 39 nM
